# Measurements taken from ChEMBL document CHEMBL1240354, “Efficacy of posaconazole against three clinical Aspergillus fumigatus isolates with mutations in the cyp51A gene” (Antimicrob Agents Chemother, 2010).
# What was measured:
# Assay type in all cases: functional
# Aspergillus fumigatus [1] = assay: Antifungal activity against Aspergillus fumigatus isolate AZN 8196 harboring wild type Cyp51A protein by broth microdilution method
# Procedure, shortened: (§1)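 Broth microdilution followed CLSI M38A. Isolates were stored in 10% glycerol broth at −80°C and revived on Sabouraud dextrose agar with 0.02% chloramphenicol for 5 to 7 days at 35°C before testing.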
# Aspergillus fumigatus [2] = assay: Antifungal activity against Aspergillus fumigatus isolate V28-77 harboring M220I mutation in Cyp51A protein by broth microdilution method; procedure, shortened: as §1
# Aspergillus fumigatus [3] = assay: Antifungal activity against Aspergillus fumigatus isolate V52-35 harboring TR L98H mutation in Cyp51A protein by broth microdilution method; procedure, shortened: as §1
# Aspergillus fumigatus [4] = assay: Antifungal activity against Aspergillus fumigatus isolate V59-73 harboring G54W mutation in Cyp51A protein by broth microdilution method; procedure, shortened: as §1
SMILES,minimal effective concentration (Aspergillus fumigatus [1]; read-out: MEC),minimal effective concentration (Aspergillus fumigatus [2]; read-out: MEC),minimal effective concentration (Aspergillus fumigatus [3]; read-out: MEC),minimal effective concentration (Aspergillus fumigatus [4]; read-out: MEC),MIC (Aspergillus fumigatus [1]),MIC (Aspergillus fumigatus [2]),MIC (Aspergillus fumigatus [3]),MIC (Aspergillus fumigatus [4])
CC[C@H](C)C[C@H](C)CCCCCCCCC(=O)N[C@H]1C[C@@H](O)[C@@H](NCCN)NC(=O)[C@@H]2[C@@H](O)CCN2C(=O)[C@H]([C@H](O)CCN)NC(=O)[C@H]([C@H](O)[C@@H](O)c2ccc(O)cc2)NC(=O)[C@@H]2C[C@@H](O)CN2C(=O)[C@H]([C@@H](C)O)NC1=O [CASPOFUNGIN],0.25 µg/mL,0.25 µg/mL,0.25 µg/mL,0.25 µg/mL,,,,
CCC(C)n1ncn(-c2ccc(N3CCN(c4ccc(OCC5COC(Cn6cncn6)(c6ccc(Cl)cc6Cl)O5)cc4)CC3)cc2)c1=O (stereo not drawn) [ITRACONAZOLE],,,,,0.125 µg/mL,> 16 µg/mL,> 16 µg/mL,> 16 µg/mL
